According to ChEMBL document CHEMBL1158468, “Synthesis, structure-activity relationships, and in vivo evaluation of N3-phenylpyrazinones as novel corticotropin-releasing factor-1 (CRF1) receptor antagonists” (J Med Chem, 2009):

Target: T1, Corticotropin-releasing factor receptor 1 (Rattus norvegicus, UniProt P35353)
T1 sequence (P35353 whole entry): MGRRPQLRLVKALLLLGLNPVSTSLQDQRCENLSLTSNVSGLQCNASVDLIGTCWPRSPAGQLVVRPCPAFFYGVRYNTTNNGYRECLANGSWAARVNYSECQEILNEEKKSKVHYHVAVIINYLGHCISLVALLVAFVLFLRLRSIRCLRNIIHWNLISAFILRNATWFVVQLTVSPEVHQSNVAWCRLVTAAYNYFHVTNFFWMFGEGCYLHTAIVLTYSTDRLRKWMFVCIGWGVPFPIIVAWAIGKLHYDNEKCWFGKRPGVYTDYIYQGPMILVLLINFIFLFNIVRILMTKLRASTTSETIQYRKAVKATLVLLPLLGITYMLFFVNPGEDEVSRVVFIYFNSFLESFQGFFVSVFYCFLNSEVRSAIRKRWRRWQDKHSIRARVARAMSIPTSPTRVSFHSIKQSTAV
Experiment: Displacement of [125I]Tyr-ovine-CRF from CRF1 receptor in rat frontal cortex homogenate by gamma counting
Type: tissue-based
How it was run: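 Washed homogenates of frozen rat frontal cortex (CRF1, 25 μg/well) or porcine choroid plexus (CRF2, 10 μg/well) in 50 mM Hepes pH 7.0, 10 mM MgCl2, 2 mM EGTA, protease inhibitors, 0.005% Triton X-100. Ligand 150 pM 125I-ovine-CRF (CRF1) or 100 pM 125I-sauvagine (CRF2). Incubation 2 h at 21 °C, then filtration and gamma counting. Nonspecific binding: 1 μM CRF1 reference antagonist or 1 μM α-helical CRF(9-41). IC50 from 5- or 10-point curves by nonlinear regression.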

IC50 [nM] | Structure (SMILES)
1.7 | COC[C@@H](C)n1cc(Cl)nc(Nc2cc(C)c(OC)cc2C)c1=O
34 | CCN(c1c(Cl)cc(OC)cc1Cl)c1nccn([C@H](C)C2CC2)c1=O
16 | COCC(COC)n1cc(Cl)nc(Nc2c(C)cc(C)cc2C)c1=O
1.3 | COC[C@@H](C1CC1)n1cc(Cl)nc(Nc2c(C)cc(C)cc2C)c1=O
0.52 | CC[C@H](C1CC1)n1cc(Cl)nc(Nc2c(C)cc(OC)cc2C)c1=O
2.4 | CCCC(CCC)n1cc(Cl)nc(Nc2c(C)cc(C)cc2C)c1=O
1.5 | CC[C@H](C1CC1)n1cc(Cl)nc(N(CC)c2cc(C)c(C)cc2C)c1=O
180 | CCc1cn([C@H](C)C2CC2)c(=O)c(Nc2ccc(OC)nc2C(F)(F)F)n1
1.4 | CC[C@H](COC)n1cc(Cl)nc(Nc2c(C)cc(C)cc2C)c1=O
0.53 | CC[C@H](C1CC1)n1cc(Cl)nc(Nc2c(C)cc(Cl)cc2Cl)c1=O
0.62 | COc1cc(Cl)c2c(c1)CCN2c1nc(Cl)cn([C@H](C)C2CC2)c1=O
0.8 | CCC(CC)n1cc(Cl)nc(Nc2cc(C)c(OC)cc2C)c1=O
1.1 | COc1cc(Cl)c(Nc2nc(Cl)cn([C@H](C)C3CC3)c2=O)c(Cl)c1
2.1 | COCC(COC)n1cc(Cl)nc(Nc2cc(C)c(OC)cc2C)c1=O
2.4 | CC[C@H](C1CC1)n1cc(Cl)nc(Nc2cc(C)c(C)cc2C)c1=O
10 | COc1cc(C)c(Nc2nc(Cl)cn([C@@H](CO)C3CC3)c2=O)cc1C
2.4 | C[C@H](C1CC1)n1cc(Cl)nc(Nc2c(Cl)cc(C#N)cc2Cl)c1=O
39 | CCC(CC)Cn1cc(Cl)nc(Nc2c(C)cc(C)cc2C)c1=O
0.59 | CC[C@H](COC)n1cc(Cl)nc(Nc2cc(C)c(OC)cc2C)c1=O
2.9 | CCC(CC)n1cc(Cl)nc(Nc2c(C)cc(C)cc2C)c1=O
6.6 | CC[C@H](C1CC1)n1cc(Cl)nc(Nc2ccc(C)cc2C)c1=O
0.42 | COc1cc(C)c(Nc2nc(Cl)cn([C@H](C)C3CC3)c2=O)cc1C
1.2 | COc1ccc(Nc2nc(Br)cn([C@H](C)C3CC3)c2=O)c(C(F)(F)F)n1
150 | COc1ccc(Nc2nccn([C@H](C)C3CC3)c2=O)c(C(F)(F)F)n1
9.3 | CC[C@H](C1CC1)n1cc(Cl)nc(Nc2c(C)cccc2Cl)c1=O
